The text below walks through data of ChEMBL document CHEMBL1138561, “Synthesis of novel N-protected hydrophobic phenylalanines and their application in potential antibacterials” (2009).

SMILES strings stand for the structures. Values after ≈ are worked out from the molar mass of the structure shown. Bounds are passed on as bounds.

One assay has as its system Enterococcus faecalis. Put plainly: Antibacterial activity against vancomycin-sensitive Enterococcus faecalis. It counts as functional. A digest of the protocol:
(§1)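 Broth microdilution in Mueller–Hinton medium, with the inoculum a 1/10 dilution of seed culture. Peptoids were dissolved in 50% MeOH/H2O to 1 mg/mL, added to the top row and serially diluted down the plate. Plates were incubated at 37 °C with shaking at 100 rpm for 18 h, with two peptoids per plate.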

A further assay relates to Staphylococcus aureus. Put plainly: Antibacterial activity against Staphylococcus aureus ATCC 6538 after 18 hrs. The class given is functional. Particulars: ATCC 6538, 18 h. The procedure, abridged: as §1

Regarding `C=CCOc1ccc(C[C@H](NC(C)=O)C(=O)N[C@@H](CCCCN)C(=O)N[C@H](CCCNC(=N)N)C(=O)N[C@@H](CC=C)C(=O)OCc2ccccc2)cc1.Cl.Cl`, the MIC in the assay on Enterococcus faecalis and against Staphylococcus aureus was > 125 µg/mL each time.
As for `C=CC[C@H](NC(=O)[C@@H](CCCNC(=N)N)NC(=O)[C@H](CCCCN)NC(=O)[C@H](Cc1ccc(-c2cc3ccccc3c3ccccc23)cc1)NC(C)=O)C(=O)OCc1ccccc1.Cl.Cl`, the MIC against Enterococcus faecalis was > 125 µg/mL; with Staphylococcus aureus, 7.8 µg/mL.
As for `C=CC[C@H](NC(=O)[C@H](CCCCN)NC(=O)[C@H](Cc1ccc(-c2c3ccccc3cc3ccccc23)cc1)NC(C)=O)C(=O)OC.Cl`, the figures for the MIC in the assay on Enterococcus faecalis and against Staphylococcus aureus were > 125 µg/mL and 31.3 µg/mL, respectively.
For `C=CC[C@H](NC(=O)[C@H](CCCCN)NC(=O)[C@H](Cc1ccc(-c2cc3ccccc3c3ccccc23)cc1)NC(C)=O)C(=O)OC.Cl`, the minimum inhibitory concentration (MIC) in the assay with Enterococcus faecalis was > 125 µg/mL; with Staphylococcus aureus, 15.6 µg/mL.
For the compound `C=CC[C@H](NC(=O)[C@@H](CCCNC(=N)N)NC(=O)[C@H](CCCCN)NC(=O)[C@H](Cc1ccc(-c2c3ccccc3cc3ccccc23)cc1)NC(C)=O)C(=O)OCc1ccccc1.Cl.Cl`, the results for the MIC in the assay with Enterococcus faecalis and against Staphylococcus aureus were > 125 µg/mL and 15.6 µg/mL, respectively.
In the case of `CN[C@H](CC(C)C)C(=O)N[C@H]1C(=O)N[C@@H](CC(N)=O)C(=O)N[C@H]2C(=O)N[C@H]3C(=O)N[C@H](C(=O)N[C@H](C(=O)O)c4cc(O)cc(O)c4-c4cc3ccc4O)[C@H](O)c3ccc(c(Cl)c3)Oc3cc2cc(c3O[C@@H]2O[C@H](CO)[C@@H](O)[C@H](O)[C@H]2O[C@H]2C[C@](C)(N)[C@H](O)[C@H](C)O2)Oc2ccc(cc2Cl)[C@H]1O` [VANCOMYCIN], 1.95 µg/mL (≈ 1.35 µM) was the least that counted as inhibitory with Staphylococcus aureus (MIC).
